Test results taken from ChEMBL document CHEMBL2429803, “Animal toxicity of hairpin pyrrole-imidazole polyamides varies with the turn unit” (J Med Chem, 2013).

Columns and labels:
[1] = tested on: Mus musculus; assay: Acute toxicity in C57BL/6J mouse assessed as lesions in stomach at 1 to 10 mg/kg, sc after 9 days; type: organism-based; design: dose 1-10 mg/kg, route subcutaneous; details: in vivo, 216 h
In short: (§1)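 Male C57BL/6J mice, 8 weeks old, received a single sc dose (1, 3 or 10 mg/kg in 25% DMSO/saline, n = 4 per group) and were sacrificed after 9 days. Two representative animals per group were fixed in 10% formalin. Cecum, duodenum, heart, ileum, kidney, liver, lung, pancreas, spleen and stomach were examined blind by a veterinary pathologist and lesions graded mild, moderate or severe.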

[2] = tested on: Mus musculus; assay: Acute toxicity in C57BL/6J mouse assessed as lesions in pancreas at 1 to 10 mg/kg, sc after 9 days; type: organism-based; design: dose 1-10 mg/kg, route subcutaneous; details: in vivo, 216 h; in short: as §1
[3] = tested on: Mus musculus; assay: Acute toxicity in C57BL/6J mouse assessed as lesions in lungs at 1 to 10 mg/kg, sc after 9 days; type: organism-based; design: dose 1-10 mg/kg, route subcutaneous; details: in vivo, 216 h; in short: as §1
[4] = tested on: Mus musculus; assay: Acute toxicity in C57BL/6J mouse assessed as lesions in heart at 1 to 10 mg/kg, sc after 9 days; type: organism-based; design: dose 1-10 mg/kg, route subcutaneous; details: in vivo, 216 h; in short: as §1
[5] = tested on: Mus musculus; assay: Acute toxicity in C57BL/6J mouse assessed as lesions in GI tract at 1 to 10 mg/kg, sc after 9 days; type: organism-based, Gastrointestinal tract; design: dose 1-10 mg/kg, route subcutaneous; details: in vivo, 216 h; in short: as §1
[6] = tested on: Mus musculus; assay: Acute toxicity in C57BL/6J mouse assessed as mild lymphoid apoptosis in white pulp of spleen at 3 to 10 mg/kg, sc after 9 days; type: organism-based; design: dose 3-10 mg/kg, route subcutaneous; details: in vivo, 216 h; in short: as §1
[7] = tested on: Mus musculus; assay: Acute toxicity in C57BL/6J mouse assessed as karyomegaly at 1 mg/kg, sc after 9 days; type: organism-based; design: dose 1 mg/kg, route subcutaneous; details: in vivo, 216 h; in short: as §1
[8] = tested on: Mus musculus; assay: Acute toxicity in C57BL/6J mouse assessed as milder tubular regeneration at 1 mg/kg, sc after 9 days; type: organism-based; design: dose 1 mg/kg, route subcutaneous; details: in vivo, 216 h; in short: as §1
[9] = tested on: Mus musculus; assay: Acute toxicity in C57BL/6J mouse assessed as tubular epithelial necrosis and apoptosis in kidney at 3 to 10 mg/kg, sc after 9 days; type: organism-based; design: dose 3-10 mg/kg, route subcutaneous; details: in vivo, 216 h; in short: as §1
[10] = tested on: Mus musculus; assay: Acute toxicity in C57BL/6J mouse assessed as moderate atypical tubular regeneration in kidney at 3 to 10 mg/kg, sc after 9 days; type: organism-based; design: dose 3-10 mg/kg, route subcutaneous; details: in vivo, 216 h; in short: as §1
[11] = tested on: Mus musculus; assay: Acute toxicity in C57BL/6J mouse assessed as hepatocellular necrosis and apoptosis at 1 mg/kg, sc after 9 days; type: organism-based; design: dose 1 mg/kg, route subcutaneous; details: in vivo, 216 h; in short: as §1
[12] = tested on: Mus musculus; assay: Acute toxicity in C57BL/6J mouse assessed as multifocal bridging hepatocellular necrosis and apoptosis at 3 to 10 mg/kg, sc after 9 days; type: organism-based; design: dose 3-10 mg/kg, route subcutaneous; details: in vivo, 216 h; in short: as §1
[13] = tested on: Mus musculus; assay: Acute toxicity in C57BL/6J mouse assessed as diffuse hepatocellular necrosis and apoptosis at 3 to 10 mg/kg, sc after 9 days; type: organism-based; design: dose 3-10 mg/kg, route subcutaneous; details: in vivo, 216 h; in short: as §1
[14] = tested on: Mus musculus; assay: Acute toxicity in C57BL/6J mouse assessed as acute morbidity at 3 to 10 mg/kg, sc after 9 days; type: organism-based; design: dose 3-10 mg/kg, route subcutaneous; details: in vivo, 216 h
In short: (§2)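 Male C57BL/6J mice, 8 weeks old, were acclimated 3 days and then given a single sc injection of 1, 3 or 10 mg/kg in 25% DMSO/saline vehicle (up to 200 μL), n = 4 per group. Weight, behaviour and appearance were monitored daily for 9 days before sacrifice. The humane end point was visible duress or weight loss over 15% of the original.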

[15] = tested on: Mus musculus; assay: Acute toxicity in C57BL/6J mouse assessed as hunched posture at 3 to 10 mg/kg, sc after 9 days; type: organism-based; design: dose 3-10 mg/kg, route subcutaneous; details: in vivo, 216 h; in short: as §2
[16] = tested on: Mus musculus; assay: Acute toxicity in C57BL/6J mouse assessed as loss of mobility at 3 to 10 mg/kg, sc after 9 days; type: organism-based; design: dose 3-10 mg/kg, route subcutaneous; details: in vivo, 216 h; in short: as §2
[17] = tested on: Mus musculus; assay: Acute toxicity in C57BL/6J mouse at 1 mg/kg, sc after 9 days; type: organism-based; design: dose 1 mg/kg, route subcutaneous; details: in vivo, 216 h
In short: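 Single sc injection in male 8-week-old C57BL/6J mice (1, 3 or 10 mg/kg in 25% DMSO/saline; n = 4 per group), followed for 9 days with daily weighing, then sacrifice. Toxicity was assessed by blinded histopathology of two mice per group and by blinded serum ALT, AST, total bilirubin, BUN and creatinine from retroorbital blood of all mice.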

[18] = Metabolic stability in mouse liver microsomes after 1 hr by LC/MS/MS analysis in presence of NADPH; type: ADME, Microsome; details: read-out: Stability
In short: (§3)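 Compound incubated at 37 °C for 60 min with 1 mg/mL human or mouse liver microsomes in 100 mM KH2PO4, 3 mM MgCl2, pH 7.4, with 2 mM NADPH or without it. Stopped with ice-cold methanol, then precipitate removed. Analyzed by LC/MS/MS as % remaining versus time zero. Duplicates.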

[19] = Metabolic stability in mouse liver microsomes after 1 hr by LC/MS/MS analysis; type: ADME, Microsome; details: read-out: Stability; in short: as §3
[20] = Metabolic stability in human liver microsomes after 1 hr by LC/MS/MS analysis in presence of NADPH; type: ADME, Microsome; details: read-out: Stability; in short: as §3
[21] = Metabolic stability in human liver microsomes after 1 hr by LC/MS/MS analysis; type: ADME, Microsome; details: read-out: Stability; in short: as §3
[22] = tested on: Mus musculus; assay: Toxicity in C57BL/6J mouse assessed as hyaline droplet accumulation at 1 mg/kg, sc administered every 3 days for a cycle of 3 injections measured 2 days post last injection; type: organism-based; design: dose 1 mg/kg, route subcutaneous; details: in vivo, 48 h
In short: (§4)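 Male C57BL/6J mice, 8 weeks old, given 1 mg/kg sc every 3 days for three injections and sacrificed 2 days after the last one. Two mice per group fixed in 10% formalin. A veterinary pathologist, blinded, examined cecum, duodenum, heart, ileum, kidney, liver, lung, pancreas, spleen and stomach. Lesions graded mild, moderate or severe.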

[23] = tested on: Mus musculus; assay: Toxicity in C57BL/6J mouse assessed as hepatocellular necrosis and apoptosis at 1 mg/kg, sc administered every 3 days for a cycle of 3 injections measured 2 days post last injection; type: organism-based; design: dose 1 mg/kg, route subcutaneous; details: in vivo, 48 h; in short: as §4
[24] = tested on: Mus musculus; assay: Toxicity in C57BL/6J mouse assessed as loss of mobility at 1 mg/kg, sc administered every 3 days for a cycle of 2 injections; type: organism-based; design: dose 1 mg/kg, route subcutaneous; details: in vivo, 72 h
In short: (§5)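 Male C57BL/6J mice, 3 per group, given 1 mg/kg sc every 3 days. Weight recorded on injection days. Watched for signs of duress. Humane end point was visible duress or weight loss over 15% of starting body weight.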

[25] = tested on: Mus musculus; assay: Toxicity in C57BL/6J mouse assessed as hunched posture at 1 mg/kg, sc administered every 3 days for a cycle of 2 injections; type: organism-based; design: dose 1 mg/kg, route subcutaneous; details: in vivo, 72 h; in short: as §5
[26] = tested on: Mus musculus; assay: Toxicity in C57BL/6J mouse assessed as weight loss at 1 mg/kg, sc administered every 3 days for a cycle of 2 injections; type: organism-based; design: dose 1 mg/kg, route subcutaneous; details: in vivo, 72 h
In short: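 8-week-old male C57BL/6J mice, acclimated 3 days, groups of three, dosed sc in 25% DMSO/saline vehicle once every 3 days, sacrificed 2 days after the last injection. Body weight recorded on injection days and at end point; humane end point set at visible duress or >15% loss of original body weight.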

CC(=O)N[C@@H](CNC(=O)c1cc(NC(=O)c2cc(NC(=O)c3cc(NC(=O)c4nccn4C)cn3C)cn2C)cn1C)CC(=O)Nc1cn(C)c(C(=O)Nc2cc(C(=O)Nc3cc(C(=O)Nc4cc(C(=O)NCCCN(C)CCCNC(=O)c5cccc(C(=O)O)c5)n(C)c4)n(C)c3)n(C)c2)n1
Activity [1]: Non-toxic | Activity [2]: Non-toxic | Activity [3]: Non-toxic | Activity [4]: Non-toxic | Activity [5]: Non-toxic | Activity [6]: Toxic | Activity [7]: Toxic | Activity [8]: Toxic | Activity [9]: Toxic | Activity [10]: Toxic | Activity [11]: Toxic | Activity [12]: Toxic | Activity [13]: Toxic | Activity [14]: Toxic | Activity [15]: Toxic | Activity [16]: Toxic | Activity [17]: Non-toxic | remaining at 1 h [18]: < 5% | remaining at 1 h [19]: < 5% | remaining at 1 h [20]: < 5% | remaining at 1 h [21]: < 5% | Activity [22]: Toxic | Activity [23]: Toxic | Activity [24]: Toxic | Activity [25]: Toxic | Activity [26]: Toxic
